Measured values gathered from unrelated publications.
Lines come from different studies, so protocols differ.
NT5E: 5'-nucleotidase (NT5E, Homo sapiens, UniProt P21589)

The remaining binding of COc1ccc2oc(-c3ccc4nc(N)oc4c3)c/c(=N\c3ccccc3NC(=O)CCN)c2c1 is reported as 103% (Platelet-derived growth factor receptor alpha (PDGFRA, Homo sapiens, UniProt P16234); binding; 1 µM).
With CC(=O)ON=C1C=CC(=C(C#N)c2ccccc2)C=C1 the activity vs control was 87% (Dual specificity tyrosine-phosphorylation-regulated kinase 1A (Dyrk1a, Rattus norvegicus, UniProt Q63470); enzyme activity; inhibitor; ADP detection; 2 µM).
The remaining activity of NC/C(=C\F)COc1cccc(Cn2c(=S)[nH]c(=O)c3[nH]cnc32)c1 is reported as 81.1% (Lactoperoxidase (LPO, Bos taurus, UniProt P80025); enzyme activity; inhibitor; 2.5 µM).
With O=C(NS(=O)(=O)c1ccc(C(F)(F)F)cc1)c1cc2ccccc2n1Cc1ccc(Br)c2ccccc12 the inhibition was 17.2% (Xanthine dehydrogenase/oxidase (XDH, Bos taurus, UniProt P80457); enzyme activity; inhibitor; absorbance; 10 µM).
The inhibition of N#Cc1c(C(F)(F)F)cc(-c2ccccc2)nc1SCC(=O)Nc1cccnc1 is reported as 40% (NT5E; enzyme activity; inhibitor; 10 µM).
With C1=C/COCc2cc(ccc2OCCN2CCCC2)Nc2nccc(n2)-c2cccc(c2)COC/1 the remaining signal was 60% (Cyclin-dependent kinase 13 (CDK13, Homo sapiens, UniProt Q14004); cell-free assay; 0.1 µM).
For Cc1cc(-c2ccccc2)c(C#N)c(SCC(=O)Nc2nccs2)n1, the inhibition was 91% (NT5E; enzyme activity; inhibitor; HPLC; 10 µM).
CCCCC(=O)Nc1ccc(-c2ccc3ncn(CCC)c(=O)c3c2)cn1 has a remaining binding of 53% (Phosphatidylinositol 4-kinase beta (PI4KB, Homo sapiens, UniProt Q9UBF8); binding; competition with immobilised ligand; 0.5 µM).
